The text below walks through data of ChEMBL document CHEMBL1123044, “Benzodiazepine receptor binding and anticonflict activity in a series of 3,6-disubstituted pyridazino[4,3-c]isoquinolines devoid of anticonvulsant properties” (J Med Chem, 1985).

Data set [1] has as its target GABA-A receptor; anion channel. Put plainly: In vitro binding affinity against benzodiazepine receptor using [3H]diazepam as radioligand. It is filed as protein-complex assay.
Data set [2] can be described thus: Lethal dose analysed when administered intraperitoneally. It is filed as toxicity, organism-based. The conditions noted are these: mouse, in vivo, ip. In short, it runs like this:
(§1)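 Acute toxicity was tested in male CD1 mice in groups of three per dose. Compounds were dispersed in 0.5% methocel and given ip at 10 mL/kg.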

The subject of data set [3] is Rattus norvegicus. Description: In vivo minimal effective dose for anticonflict activity by intraperitoneal administration in rats by the Vogel conflict procedure. It is filed as functional. The conditions noted are these: ip, read-out: MED. In short, it runs like this:
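Male Wistar rats deprived of food 24 h and water 48 h; 10 per dose given compound ip in 0.5% methocel (4 mL/kg) 30 min before test. After 15 s free drinking of sweetened milk, 0.3 mA shocks were delivered through the spout in alternating 5-s on/off cycles over 5 min; shocks counted.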

The test system of data set [4] is Mus musculus. Put plainly: Anticonvulsant activity against prevention of tonic extensor seizures in 50% mice in the presence of metrazole (ip administration). Format: functional.
Data set [5] concerns Mus musculus. Put plainly: Anticonvulsant activity against prevention of tonic extensor seizures in 50% mice in the presence of bicuculline (ip administration). Format: functional. In a few lines: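 Male CD1 mice, 10 per dose, given test compound ip in 0.5% methocel (10 mL/kg). Bicuculline, 2 mg/kg sc in aqueous solution, given 30 min later, following the metrazol protocol. ED50 is the dose preventing tonic extensor seizures in 50% of mice, obtained by Finney probit analysis with 95% confidence limits.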

Data set [6] addresses GABA-A receptor; anion channel (Rattus norvegicus) (UniProt O09028+P15431+P18506+P18508+P19969+P20236+P23574+P23576+P28471+P28473+P30191+P62813+P63079+P63138+Q91ZM7+Q9ES14). Description: Relative binding to GABA-A central benzodiazepine receptor in the presence and absence of 10e-4 M GABA (GABA shift). It is filed as protein-complex assay. In short, it runs like this:
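Rat forebrain membranes incubated in triplicate with 0.4 nM [3H]flunitrazepam and varying ligand concentrations, with or without 0.1 mM GABA, 20 min at 37 °C. Specific binding: total minus binding with 1 μM unlabelled clonazepam. The ratio compares displacement curves obtained without versus with GABA.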

The subject of data set [7] is Mus musculus. Description: Anticonvulsant activity against prevention of tonic extensor seizures in 50% mice in the presence of metrazole (ip administration); 0.11-0.28. Format: functional.
In data set [8] the test system is Mus musculus. Description: Anticonvulsant activity against prevention of tonic extensor seizures in 50% mice in the presence of bicuculline (ip administration); 0.13-0.25. Format: functional.
Data set [9] can be described thus: Lethal dose analysed in mice when administered intraperitoneally. The conditions noted are these: mouse, in vivo, ip. Format: toxicity, organism-based. In short, it runs like this: as §1

For orientation: Ki means the equilibrium dissociation constant of an inhibitor or competing ligand from its target. A lower Ki goes with higher affinity. The molecule `Clc1nc2cc(-c3ccccc3)nnc2c2ccccc12` returned a Ki in data set [1] of 6200 nM.

By LD50 is commonly meant the dose expected to kill half of the subjects tested. A lower LD50 goes with a more toxic substance. Molecule `COc1ccc(-c2cc3nc(N4CCC4)c4ccccc4c3nn2)cc1` gave an LD50 in data set [2] of 600 mg/kg. The minimal effective dose in data set [3] is 30 mg/kg. Further, the ED50 in data set [4] and in [5] was greater than 100 mg/kg in each case. The molecule further gave a Ki in data set [1] of 69.6 nM.

`COc1ccc(-c2cc3nc(N4CCCC4)c4ccccc4c3nn2)cc1` yielded an LD50 in data set [2] greater than 600 mg/kg. In addition, the minimal effective dose in [3] was 20 mg/kg. In addition, the ED50 in data set [4] and in data set [5] was greater than 100 mg/kg throughout. The same molecule returned a Ki in data set [1] of 18.7 nM.

Molecule `COc1ccc(-c2cc3nc(N(C)C)c4ccccc4c3nn2)cc1` displayed an LD50 in data set [2] greater than 600 mg/kg. Moreover, the minimal effective dose in data set [3] amounted to 10 mg/kg. The ED50 in data set [4] and in data set [5] was greater than 100 mg/kg each time. Further, the GABA ratio in [6] stood at 1.7. For the same molecule, the Ki in data set [1] is 63.3 nM.

Regarding `COc1ccc(-c2cc3nc(N(C)CC(C)O)c4ccccc4c3nn2)cc1` (centres undefined), the LD50 in [2] was greater than 600 mg/kg. Also, the minimal effective dose in data set [3] amounted to 30 mg/kg. Moreover, the ED50 in data set [4] and in data set [5] was greater than 100 mg/kg each time. In [6], the GABA ratio was determined as 1.4. Moreover, the Ki in data set [1] stood at 221 nM.

With `COCCN(CCOC)c1nc2cc(-c3ccc(OC)cc3)nnc2c2ccccc12`, the LD50 in [2] is greater than 600 mg/kg. Also, the minimal effective dose in [3] was found to be 10 mg/kg. For the same molecule, the ED50 in [4] and in data set [5] was greater than 100 mg/kg each time. Also, in [6], the GABA ratio amounted to 2. Besides, affinity in [1] was put at a Ki of 1180 nM.

In turn, `CC(C)Oc1nc2cc(-c3ccccc3)nnc2c2ccccc12` yielded an inhibitory constant (Ki) in data set [1] of 1900 nM.

With `CN1CCN=C(c2ccccc2)c2cc(Cl)ccc21` [MEDAZEPAM], the GABA ratio in [6] was found to be 1.9. Besides, the affinity in [1] corresponds to a Ki of 528 nM.

In [1], `CN(C)c1nc2cc(-c3ccc(Cl)cc3)nnc2c2ccccc12` came in with a Ki of 9300 nM.

In the case of `CC(O)CN(C)c1nc2cc(-c3ccc(Cl)cc3)nnc2c2ccccc12` (centres undefined), in [1], the affinity corresponds to a Ki of 17800 nM.

In data set [1], `c1ccc(-c2cc3ncc4ccccc4c3nn2)cc1` gave a Ki of 4000 nM.

As for `CCN(C)c1nc2cc(-c3ccccc3)nnc2c2ccccc12`, the 50% lethal dose (LD50) in [2] turned out to be 300 mg/kg. The minimal effective dose in data set [3] turned out to be 10 mg/kg. Further, the ED50 in data set [4] and in [5] was greater than 50 mg/kg throughout. Also, in [6], the GABA ratio was 1.5. The molecule further had an inhibitory constant (Ki) in [1] of 65.2 nM.

Regarding `Cc1nnc2ccc(-c3cccc(C(F)(F)F)c3)nn12` [CI-218872], the Ki in data set [1] was 198 nM.

As for `CN1C(=O)CN=C(c2ccccc2)c2cc(Cl)ccc21` [DIAZEPAM], in data set [3], the minimal effective dose stood at 0.5 mg/kg. The ED50 in data set [7] was 0.2%; in data set [8] it was 0.18%.

`CN(C)c1nc2cc(-c3ccccc3)nnc2c2ccccc12` gave an LD50 in data set [2] greater than 600 mg/kg. For the same molecule, the minimal effective dose in data set [3] came out at 10 mg/kg. Besides, the ED50 in data set [4] and in data set [5] was greater than 100 mg/kg in each case. Besides, the GABA ratio in data set [6] is 1.2. The same molecule came in with a Ki in [1] of 28.4 nM.

The molecule `COc1ccc(-c2cc3nc(N4CCOCC4)c4ccccc4c3nn2)cc1` displayed an LD50 in data set [2] greater than 600 mg/kg. In addition, the minimal effective dose in [3] was found to be 30 mg/kg. For the same molecule, the ED50 in data set [4] and in data set [5] was greater than 100 mg/kg each time. Besides, the Ki in data set [1] is 402 nM.

For the molecule `c1ccc(-c2cc3nc(N4CCCC4)c4ccccc4c3nn2)cc1`, in data set [2], the LD50 amounted to 300 mg/kg. Also, the minimal effective dose in [3] worked out at 5 mg/kg. The ED50 in data set [4] and in [5] was greater than 50 mg/kg each time. For the same molecule, the GABA ratio in data set [6] is 1.6. This molecule also showed a Ki in [1] of 11.4 nM.

For the molecule `Clc1ccc(-c2cc3nc(N4CCCC4)c4ccccc4c3nn2)cc1`, the Ki in data set [1] is 3480 nM.

`CC(O)CN(C)c1nc2cc(-c3ccccc3)nnc2c2ccccc12` (centres undefined): the LD50 in data set [2] stood at 300 mg/kg. In addition, in data set [3], the minimal effective dose came out at 30 mg/kg. For the same molecule, the ED50 in [4] and in [5] was greater than 50 mg/kg throughout. Further, in data set [6], the GABA ratio came out at 1.4. This molecule gave a Ki in data set [1] of 136 nM.

As for `CCOc1nc2cc(-c3ccccc3)nnc2c2ccccc12`, in data set [1], the Ki amounted to 1500 nM.

As to `Oc1nc2cc(-c3ccccc3)nnc2c2ccccc12`, in data set [1], the affinity corresponds to a Ki of 1700 nM.

The molecule `COc1ccc(-c2cc3nc(N4CCCCC4)c4ccccc4c3nn2)cc1` showed an LD50 in data set [2] greater than 600 mg/kg. For the same molecule, the minimal effective dose in [3] was found to be 10 mg/kg. Further, the ED50 in data set [4] and in [5] was greater than 100 mg/kg in each case. The molecule also had an inhibitory constant (Ki) in data set [1] of 658 nM.

With `COCCN(CCOC)c1nc2cc(-c3ccc(Cl)cc3)nnc2c2ccccc12`, the Ki in data set [1] worked out at 32500 nM.

On to `Cc1cc2nc(N3CCCC3)c3ccccc3c2nn1`, for which the LD50 in [9] was found to be 200 mg/kg. In addition, the minimal effective dose in data set [3] came out at 20 mg/kg. Moreover, the ED50 in data set [4] and in data set [5] was greater than 50 mg/kg each time. The GABA ratio in data set [6] stood at 1. The molecule also had an inhibition constant (Ki) in [1] of 245 nM.

On to `c1ccc(-c2cc3nc(N4CCOCC4)c4ccccc4c3nn2)cc1`, for which the LD50 in data set [2] came out at 200 mg/kg. In data set [3], the minimal effective dose was 15 mg/kg. Moreover, the ED50 in data set [4] and in [5] was greater than 50 mg/kg each time. In addition, the GABA ratio in data set [6] was determined as 1.4. In data set [1], this molecule returned a Ki of 152 nM.
